From PubChem BioAssay AID504788 (Broad Institute, 2011)
Results filed as inconclusive are left out. Active and inactive are the calls of the source.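 How the source made its calls: active means compound lowers the viability signal with a fitted half-maximal concentration within ten times the top dose, every run; inconclusive means runs disagree, poor fit, or flat partial inhibition; inactive means the rest.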

System: not listed separately
Assay: HMLE_shECad viability reduction – cell-based, CellTiter-Glo luminescence, dry powder, set 7, dose response (AID 504788)
Settings: HMLE_shECad viability, CellTiter-Glo luminescence, 72 h; at 19.5 µM (top of the series)
Method in brief: (§1)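 System: HMLE_shECad breast CSC surrogate cells | Quantity: 2000 cells per well | Detection: CellTiter-Glo luminescence, reagent diluted 1:3 in PBS, 12 min | Medium: Serum-free CSC medium | Schedule: ≥4 h settling, ~72 h compound exposure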

Structure (SMILES)	activity change, negative = inhibition
N#Cc1ccccc1/C=C/C(=O)NC1=NCCS1	-13.1% (inactive)
Cc1cccc(/C=C/C(=O)NC2=NCCS2)c1	6.76% (inactive)
O=C(c1ccc(COc2ccccc2)o1)n1ccc(-c2ccc[nH]2)n1	7.35% (inactive)
CC(C)c1ccc(/C=C/C(=O)N2CC(F)(F)C2)cc1	-4.76% (inactive)
O=C(c1ccc(COc2ccccc2)o1)N1CC(F)(F)C1	1.55% (inactive)
O=C(O)COc1ccc(Cl)cc1Cl	-2.16% (inactive)
O=C(COc1ccc(Cl)cc1Cl)NC1=NCCS1	-3.83% (inactive)
c1c[nH]c(-c2ccn[nH]2)c1	5% (inactive)
O=C(COc1ccc(Cl)cc1Cl)n1ccc(-c2ccc[nH]2)n1	7.33% (inactive)
N#Cc1cccc(/C=C/C(=O)NC2=NCCS2)c1	0.158% (inactive)
CN(C)C(=N)N=C(N)N	6.34% (inactive)
COc1cc(OC(C)C)ccc1/C=C/C(=O)NC1=NCCS1	-1.34% (inactive)
CCc1ccc(/C=C/C(=O)NC2=NCCS2)cn1	1.08% (inactive)
Cc1csc(NC(=O)c2ccc(COc3cccnc3)o2)n1	-5.96% (inactive)
O=C(COc1ccc(Cl)cc1Cl)N/N=C/c1ccccc1	3.46% (inactive)
CC(C)c1ccc(C#CC(=O)NC2=NCCS2)cc1	-4.05% (inactive)

System: HMLE_shECad viability, CellTiter-Glo luminescence, 72 h
Assay: as above
Settings: not given
Method in brief: as §1

Structure (SMILES)	AC50
O=C(/C=C/c1ccc(-c2ccccc2)nc1)NC1=NCCS1	29 µM
CC(C)c1ccc(/C=C/C(=O)n2ccc(-c3ccc[nH]3)n2)cc1	15.6 µM
Cc1csc(NC(=O)c2cccc(COc3ccccc3F)c2)n1	1.93 µM
O=C(COc1c(Cl)cc(Cl)cc1Cl)N/N=C/c1ccc[nH]1	1.7 µM
Cc1csc(NC(=O)c2cccc(COc3cccc(F)c3)c2)n1	0.705 µM
COc1cccc2c1C(=O)c1c(O)c3c(c(O)c1C2=O)C[C@@](O)(C(=O)CO)C[C@@H]3OC1C[C@H](N)[C@H](O)[C@H](C)O1 (stereo not given in full)	0.053 µM
Cc1cccc(OCc2cccc(C(=O)Nc3nc(C)cs3)c2)c1	2.74 µM
Cc1cccc(NCc2cccc(C(=O)Nc3nc(C)cs3)c2)n1	21.1 µM
Cc1csc(NC(=O)c2ccc(COc3ccncc3)o2)n1	20 µM
Cc1csc(NC(=O)c2ccc(COc3ncccc3F)o2)n1	22.7 µM
Cc1cccc(OCc2ccc(C(=O)Nc3nc(C)cs3)o2)n1	18.7 µM
Cc1ccnc(NCc2cccc(C(=O)Nc3nc(C)cs3)c2)c1	17.7 µM
COc1cc(C(C)C)ccc1/C=C/C(=O)NC1=NCCS1	30.6 µM
Cc1csc(NC(=O)c2cccc(COc3cccc(Cl)c3)c2)n1	1.11 µM
COc1cc([C@@H]2c3cc4c(cc3[C@@H](OC3OC5COC(C)OC5C(O)C3O)[C@H]3COC(=O)[C@H]23)OCO4)cc(OC)c1O (stereo not given in full)	2.95 µM
Cc1csc(NC(=O)c2cccc(CNc3ncccc3F)c2)n1	22.9 µM
Cc1csc(NC(=O)c2ccc(COc3cccc(OC(F)(F)F)c3)o2)n1	0.895 µM
Cc1cccc(NCc2ccc(C(=O)Nc3nc(C)cs3)o2)n1	18 µM
Cc1csc(NC(=O)COc2ccc(Cl)cc2Cl)n1	28.9 µM
